# Published values collected from several papers.
# Protocols differ between the studies behind these lines.
# G protein-coupled receptor 88: G protein-coupled receptor 88 (Homo sapiens, UniProt Q9GZN0)
# SLCO1B3: Solute carrier organic anion transporter family member 1B3 (SLCO1B3, Homo sapiens, UniProt Q9NPD5)
# Cnr2: Cannabinoid receptor 2 (Cnr2, Mus musculus, UniProt P47936)
Structure (SMILES),target,assay,test system,conditions,quantity,value
CCCCOc1ccc([C@@H](CO)C(=O)N[C@H](C)c2ccccc2)cc1,G protein-coupled receptor 88,"cAMP, agonist, TR-FRET",,,EC50,5.13 µM
OCCCCO,"Cytochrome P450 2E1 (Cyp2e1, Rattus norvegicus, UniProt P05182)","enzyme activity, inhibitor","Fischer 344 rat, liver microsomes",30 min,IC50,5800 µM
CCOC(=O)c1cncn1[C@H](C)c1ccccc1,SLCO1B3,"transporter uptake, inhibitor, fluorescence",CHO,"30 min, pH 7.4",IC50,> 100 µM
CCCCCCC(C)(C)c1cc(O)c2c(c1)OC(C)(C)[C@@H]1CC=C(C)C[C@@H]21,Cnr2,"ligand displacement, radioligand",,cell membranes,Ki,0.0014 µM
CC(C)(C)[C@H](NC(=O)C(F)(F)F)C(=O)N1C[C@H]2[C@@H]([C@H]1C(=O)N[C@H](C#N)C[C@@H]1CCNC1=O)C2(C)C,SLCO1B3,"transporter uptake, inhibitor",,,Ki,283 µM
Cc1c(C(=O)c2cccc3ccccc23)c2cccc3c2n1[C@H](CN1CCOCC1)CO3,Cnr2,"ligand displacement, radioligand",,cell membranes,Ki,0.0058 µM
O=C[C@H](C[C@@H]1CCNC1=O)NC(=O)[C@H](CC1CCCCC1)NC(=O)c1cc2ccccc2[nH]1,"Procathepsin L (CTSL, Homo sapiens, UniProt P07711)","enzyme activity, inhibitor",,,IC50,0.00021 µM
O=c1[nH]c2ccccc2n1C1CCN(CCCC(c2ccc(F)cc2)c2ccc(F)cc2)CC1,"Signal transducer and activator of transcription 5B, SH2 (STAT5B, Homo sapiens, UniProt P51692)","protein-protein interaction, inhibitor, FP",,,IC50,75.1 µM
CCCCCOc1ccc([C@@H](CO)C(=O)N[C@H](C)c2ccccc2)cc1,G protein-coupled receptor 88,"cAMP, agonist, TR-FRET",,,EC50,3.24 µM
